# The source made the active and inactive calls. The rule behind the calls is not given here.
# Experiments:
# Pseudomonas aeruginosa [1] = experiment: Antibacterial activity against extremely drug-resistant Pseudomonas aeruginosa isolate 104354 infected in Galleria mellonella assessed as larvae survival administered as single dose measured after 24 to 96 hrs; format: functional
# Method in brief: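 Galleria mellonella larvae were infected with 10^6 CFU of XDR P. aeruginosa #104354, resistant to all antipseudomonal classes except colistin. A single injected drug dose was given 2 h post-infection: 50 mg/kg with survival read at 24 h, or 75 mg/kg with survival read at 96 h. Controls were infected untreated larvae and PBS-injected larvae. Two independent experiments of 15 larvae each (n = 30).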
# Pseudomonas aeruginosa [2] = experiment: Antibacterial activity against multidrug-resistant/tobramycin-susceptible Pseudomonas aeruginosa isolate 85322; format: functional
# Escherichia coli [3] = experiment: Antibacterial activity against fluoroquinolone resistant Escherichia coli isolate 98550 harboring beta-lactamase CTX-M-15/OXA-1; format: functional
# Escherichia coli [4] = experiment: Antibacterial activity against Escherichia coli ATCC 25922 after 24 hrs by microtitre broth dilution method; format: functional; conditions: ATCC 25922, 24 h
# Pseudomonas aeruginosa [5] = experiment: Potentiation of ciprofloxacin induced antibacterial activity against multidrug/extremely drug-resistant Pseudomonas aeruginosa isolate PA260-97103 assessed as ciprofloxacin MIC at <= […] ug/ml (reference value: […] to […] ug/ml); format: functional
# Acinetobacter baumannii = experiment: Antibacterial activity against Acinetobacter baumannii isolate CAN-ICU 63169 after 24 hrs by microtitre broth dilution method; format: functional; conditions: isolate CAN-ICU 63169, 24 h
# Klebsiella pneumoniae = experiment: Antibacterial activity against Klebsiella pneumoniae ATCC 13883 after 24 hrs by microtitre broth dilution method; format: functional; conditions: ATCC 13883, 24 h
# Escherichia coli [6] = experiment: Antibacterial activity against gentamicin-resistant Escherichia coli isolate CAN-ICU 61714 after 24 hrs by microtitre broth dilution method; format: functional; conditions: isolate CAN-ICU 61714, 24 h
# Pseudomonas aeruginosa [7] = experiment: Potentiation of ciprofloxacin induced antibacterial activity against pandrug-resistant Pseudomonas aeruginosa isolate 101243 assessed as ciprofloxacin MIC at <= […] ug/ml (reference value: 2 ug/ml); format: functional
# Pseudomonas aeruginosa [8] = experiment: Antibacterial activity against multidrug/extremely drug-resistant/Pseudomonas aeruginosa isolate PA260-97103 in presence of <= 4 ug/ml of ciprofloxacin (reference value: 1 ug/ml); format: functional
# Escherichia coli [9] = experiment: Antibacterial activity against fluoroquinolone resistant Escherichia coli isolate 80960 harboring beta-lactamase CTX-M-15/TEM-1; format: functional
# Pseudomonas aeruginosa [10] = experiment: Antibacterial activity against Pseudomonas aeruginosa PAO1 assessed as fractional inhibitory concentration index after 18 hrs in presence of meropenem by checkerboard method; format: functional
# Method in brief: (§1)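 Checkerboard combinations of the hybrid with each partner antibiotic were tested against P. aeruginosa PAO1. Interaction is expressed as the fractional inhibitory concentration (FIC) index: ≤0.5 means synergy, 1–2 no interaction, ≥4 antagonism.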
# Escherichia coli [11] = experiment: Antibacterial activity against fluoroquinolone resistant Escherichia coli isolate 85332 harboring beta-lactamase CTX-M-14/TEM-1; format: functional
# Pseudomonas aeruginosa [12] = experiment: Antimotility activity against Pseudomonas aeruginosa PAO1 assessed as reduction in flagellum-dependent swimming motility after 20 hrs; format: functional
# Method in brief: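 Swim plates (0.3% agar, dried and set for 60 min) were inoculated with PAO1 at OD600 1.0, with or without 0.25 µg/mL test agent. Plates were imaged after 20 h at 37 °C.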
# Pseudomonas aeruginosa [13] = experiment: Antibacterial activity against multidrug/extremely drug-resistant Pseudomonas aeruginosa isolate PA260-97103 in presence of <= 4 ug/ml of moxifloxacin (reference value: 1 ug/ml); format: functional
# Pseudomonas aeruginosa [14] = experiment: Induction of inner membrane permeabilization in Pseudomonas aeruginosa PAO1 assessed as accumulation of propidium iodide at 8 ug/ml after 3 to 4 hrs by fluorescence microscopy; format: functional
# Method in brief: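 PAO1 cells were treated with 8 µg/mL for 3 h at 37 °C, then stained with the membrane-impermeable nucleic-acid dye propidium iodide. Fluorescence microscopy and DIC imaging were compared against untreated cells.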
# Escherichia coli [15] = experiment: Antibacterial activity against fluoroquinolone resistant Escherichia coli isolate 89439 harboring beta-lactamase CTX-M-15/OXA-1; format: functional
# Pseudomonas aeruginosa [16] = experiment: Antibacterial activity against multidrug/extremely drug-resistant Pseudomonas aeruginosa isolate PA262-101856 in presence of <= 4 ug/ml of ciprofloxacin (reference value: 4 ug/ml); format: functional
# Pseudomonas aeruginosa [17] = experiment: Antibacterial activity against Pseudomonas aeruginosa PAO1 assessed as fractional inhibitory concentration index after 18 hrs in presence of moxifloxacin by checkerboard method; format: functional; method in brief: as §1
# Pseudomonas aeruginosa [18] = experiment: Potentiation of moxifloxacin induced antibacterial activity against pandrug-resistant Pseudomonas aeruginosa isolate 101243 assessed as moxifloxacin MIC at <= […] ug/ml (reference value: 8 ug/ml); format: functional
# Pseudomonas aeruginosa [19] = experiment: Antibacterial activity against multidrug/extremely drug-resistant/colistin-susceptible Pseudomonas aeruginosa isolate 259-96918; format: functional
# Escherichia coli [20] = experiment: Antibacterial activity against fluoroquinolone resistant Escherichia coli isolate 92756 harboring beta-lactamase CTX-M-14/TEM-1; format: functional
# [21] = Toxicity in Galleria mellonella upto 96 hrs
# Method in brief: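 Tolerability test in Galleria mellonella larvae, injected with doses up to a maximum of 600 mg/kg.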
# Escherichia coli [22] = experiment: Antibacterial activity against fluoroquinolone resistant Escherichia coli isolate 88273 harboring beta-lactamase CTX-M-15/TEM-1/OXA-1; format: functional
# Escherichia coli [23] = experiment: Antibacterial activity against fluoroquinolone resistant Escherichia coli isolate 92969 harboring beta-lactamase CTX-M-15/OXA-1; format: functional
# Pseudomonas aeruginosa [24] = experiment: Antibacterial activity against multidrug/extremely drug-resistant/colistin-susceptible Pseudomonas aeruginosa isolate 101885; format: functional
# Pseudomonas aeruginosa [25] = experiment: Antibacterial activity against Pseudomonas aeruginosa ATCC 27853 after 24 hrs by microtitre broth dilution method; format: functional; conditions: ATCC 27853, 24 h
# Pseudomonas aeruginosa [26] = experiment: Antibacterial activity against multidrug/extremely drug-resistant/pandrug-resistant Pseudomonas aeruginosa isolate PA259-96918 in presence of <= 4 ug/ml of moxifloxacin (reference value: 2 ug/ml); format: functional
# Pseudomonas aeruginosa [27] = experiment: Potentiation of moxifloxacin induced antibacterial activity against multidrug/extremely drug-resistant Pseudomonas aeruginosa isolate PA260-97103 assessed as moxifloxacin MIC at <= […] ug/ml (reference value: […] to […] ug/ml); format: functional
# Pseudomonas aeruginosa [28] = experiment: Antibacterial activity against multidrug-resistant/tobramycin-susceptible Pseudomonas aeruginosa isolate 80621; format: functional
# Pseudomonas aeruginosa [29] = experiment: Antibacterial activity against multidrug-resistant/tobramycin-susceptible Pseudomonas aeruginosa isolate 86141; format: functional
# Escherichia coli [30] = experiment: Antibacterial activity against amikacin-resistant Escherichia coli isolate CAN-ICU 63074 after 24 hrs by microtitre broth dilution method; format: functional; conditions: isolate CAN-ICU 63074, 24 h
# Pseudomonas aeruginosa [31] = experiment: Antimicrobial activity against Pseudomonas aeruginosa PAO1 assessed as outer membrane damage at 8 ug/ml after 3 to 4 hrs by uranyl acetate staining based transmission electron microscopy; format: functional
# Method in brief: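 PAO1 in Mueller-Hinton broth was exposed to 8 µg/mL at 37 °C (3 h in the legend, 4 h in the text). Untreated cells were the reference. Morphology was imaged by transmission electron microscopy at 75 kV.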
# Pseudomonas aeruginosa [32] = experiment: Bactericidal activity against Pseudomonas aeruginosa PAO1 at 2 times MIC up to 24 hrs by time-kill kinetic study; format: functional
# Method in brief: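 PAO1 was grown in MH broth with varying concentrations of the test agent; colistin at its MIC served as comparator. Viable counts (CFU) were followed up to 24 h. There were three independent experiments, and each point is the mean of three determinations ± SEM.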
smiles,measurement,setting,value
COc1c(N2C[C@@H]3CCCN(CCCCCCCCCCCCO[C@@H]4[C@@H](O[C@H]5O[C@H](CO)[C@@H](O)[C@H](N)[C@H]5O)[C@H](N)C[C@H](N)[C@H]4O[C@H]4O[C@H](CN)[C@@H](O)C[C@H]4N)[C@@H]3C2)c(F)cc2c(=O)c(C(=O)O)cn(C3CC3)c12.Cl.Cl.Cl.Cl.Cl,Activity,Pseudomonas aeruginosa [1],Dose-dependent effect
same,MIC,Pseudomonas aeruginosa [2],8 µg/mL
same,MIC,Escherichia coli [3],≥ 64 µg/mL
same,MIC,Escherichia coli [4],0.5 µg/mL
same,MIC,Pseudomonas aeruginosa [5],1 µg/mL
same,MIC,Acinetobacter baumannii,16 µg/mL
same,MIC,Klebsiella pneumoniae,1 µg/mL
same,MIC,Escherichia coli [6],4 µg/mL
same,MIC,Pseudomonas aeruginosa [7],0.06 µg/mL
same,MIC,Pseudomonas aeruginosa [8],< 0.25 µg/mL
same,MIC,Escherichia coli [9],≥ 64 µg/mL
same,fractional inhibitory concentration index (FICI),Pseudomonas aeruginosa [10],2
same,MIC,Escherichia coli [11],≥ 64 µg/mL
same,Activity,Pseudomonas aeruginosa [12],Dose-dependent effect
same,MIC,Pseudomonas aeruginosa [13],0.25 µg/mL
same,Activity,Pseudomonas aeruginosa [14],Active
same,MIC,Escherichia coli [15],≥ 64 µg/mL
same,MIC,Pseudomonas aeruginosa [16],< 0.5 µg/mL
same,fractional inhibitory concentration index (FICI),Pseudomonas aeruginosa [17],0.18
same,MIC,Pseudomonas aeruginosa [18],0.06 µg/mL
same,MIC,Pseudomonas aeruginosa [19],2 µg/mL
same,MIC,Escherichia coli [20],≥ 64 µg/mL
same,MTD at 96 h,[21],600 mg/kg
same,MIC,Escherichia coli [22],≥ 64 µg/mL
same,MIC,Escherichia coli [23],≥ 64 µg/mL
same,MIC,Pseudomonas aeruginosa [24],8 µg/mL
same,MIC,Pseudomonas aeruginosa [25],4 µg/mL
same,MIC,Pseudomonas aeruginosa [26],< 1 µg/mL
same,MIC,Pseudomonas aeruginosa [27],1 µg/mL
same,MIC,Pseudomonas aeruginosa [28],8 µg/mL
same,MIC,Pseudomonas aeruginosa [29],4 µg/mL
same,MIC,Escherichia coli [30],4 µg/mL
same,Activity,Pseudomonas aeruginosa [31],Active
same,Activity,Pseudomonas aeruginosa [32],Active

# — ChEMBL document CHEMBL3856229, “Hybrid Antibiotic Overcomes Resistance in P. aeruginosa by Enhancing Outer Membrane Penetration and Reducing Efflux” (J Med Chem, 2016)
